Data from ChEMBL document CHEMBL1132241, “Novel multidrug resistance reversal agents” (J Med Chem, 1999).

Tests used:
[1] = Partition coefficient (logP); format: physicochemical; details: octanol/water
Mus musculus [2] = test: Percent increase in mean life span relative to treatment with an equivalent dose of vincristine alone at 12.5 mg/kg in mice with vincristine-resistantmurine leukemia P388/VCR cells; format: functional
Summary of the method: (§1)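 CDF1 mice were implanted ip with 1 × 10^6 P388/VCR cells. Agent and 0.2 mg/kg vincristine were given simultaneously ip once daily, days 1–7. Mean survival over up to 30 days was compared with vincristine alone at an equivalent dose, giving % increase in life span. Student t-test was applied to mean survival time.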

S1B1-20 = test: In vitro concentration required to inhibit tumor activity on subclone of human colon carcinoma cells (S1-B1-20) resistant to bisantrene; format: functional, cell-based; details: Homo sapiens, S1B1-20
Summary of the method: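 S1-B1-20 cells (S1 clone of LS 174 T, selected in bisantrene over 12–16 weeks) plated at 20 000 cells/well with or without 20 μM bisantrene, plus test agent 0.1–80 μM from DMSO stock (final DMSO ≤0.1%). 3 days, 37 °C, 7% CO2. Survival by sulforhodamine B at 540 nm. IC50 from best-fit curve of difference score (survival alone minus survival with bisantrene) at 50; 2–4 sets of measurements.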

Mus musculus [3] = test: Percent increase in mean life span in mice infected with leukemia P388/VCR, at 12.5 mg/Kg dose; format: functional
Summary of the method: (§2)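 CDF1 mice (groups of 10–15) were implanted ip with 1 × 10^6 P388/VCR cells. Agent plus 0.2 mg/kg vincristine were given together ip once daily on days 1–7, starting 1 day post-implant, in cremophor/ethanol or propylene glycol/ethanol vehicle. Survival was recorded to 30 days. Result is the % increase in mean life span versus placebo control.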

[4] = In vitro concentration at which 50% of human colon carcinoma cells (S1-B1-20) resistant to bisantrene have survived; format: ADME, cell-based, S1B1-20; details: S1-B1-20 human colon carcinoma cells resistant to bisantrene, read-out: LD50 (the source's name)
Summary of the method: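 S1-B1-20 cells (LS 174 T-derived S1 clone selected in bisantrene over 12–16 weeks), trypsinized, 20 000 cells/well. Test agent alone in DMSO (≤0.1% final), 0.1–80 µM, 3 days at 37 °C, 7% CO2. Survival by sulforhodamine B read at 540 nm versus untreated cells. Two to four measurement sets were made, and the value is the concentration giving 50% survival from a best-fit curve.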

Mus musculus [5] = test: Percent increase in mean life span when 0.2 mg/kg vincristine was administered ip once daily on days 1-7, in mice infected with leukemia P388/VCR; format: functional; design: concentration or dose not given beside the values; details: route intraperitoneal
Summary of the method: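 CDF1 mice bearing ip P388/VCR (1 × 10^6 cells) received 0.2 mg/kg vincristine ip once daily on days 1–7. Mean survival to 30 days was expressed as % increase in life span relative to placebo control.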

Mus musculus [6] = test: Relative tumor growth inhibition against human epidermoid carcinoma KB/8.5 implanted subcutaneously only in mice at 8 mg/kg (DOX); format: functional; details: route subcutaneous
Summary of the method: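 KB/8.5 cells grown in RPMI 1640 with 5% fetal calf serum plus colchicine (10 ng/mL), which was removed for two passages. 8 × 10^6 cells were then implanted sc in athymic nude mice. At 100-300 mg tumor mass, mice were grouped 5-10/group. Doxorubicin was given as a single iv dose (8 mg/kg). Tumor mass was measured on day 14, and relative growth was compared with saline control.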

Mus musculus [7] = test: Percent increase in mean life span in mice infected with leukemia P388/VCR, at 25 mg/Kg dose; format: functional; summary of the method: as §2
Mus musculus [8] = test: Percent increase in mean life span relative to treatment with an equivalent dose of vincristine alone at 25 mg/kg in mice with vincristine-resistantmurine leukemia P388/VCR cells; format: functional; summary of the method: as §1
Mus musculus [9] = test: Percent tumor growth inhibition against human epidermoid carcinoma KB/8.5 implanted subcutaneously in mice at 50 mg/kg of compound along with 8 mg/kg (DOX ) was determined; format: functional
Summary of the method: (§3)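 Athymic nude mice bearing sc KB/8.5 tumors (8×10^6 cells, colchicine withdrawn for two passages), grouped at 100–300 mg tumor mass, 5–10 mice/group. Doxorubicin 8 mg/kg given once iv; reversal agent or placebo given sc 2 h before and 2 h after. Tumor mass on day 14 used for relative tumor growth versus doxorubicin alone; Student t-test on log RTG.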

Mus musculus [10] = test: Percent increase in mean life span in mice infected with leukemia P388/VCR, at 6.3 mg/Kg dose; format: functional; summary of the method: as §2
Mus musculus [11] = test: Percent increase in mean life span relative to treatment with an equivalent dose of vincristine alone at 6.3 mg/kg in mice with vincristine-resistantmurine leukemia P388/VCR cells; format: functional; summary of the method: as §1
Mus musculus [12] = test: Percent increase in mean life span in mice infected with leukemia P388/VCR, at 50 mg/Kg dose; format: functional; summary of the method: as §2
Mus musculus [13] = test: Percent increase in mean life span relative to treatment with an equivalent dose of vincristine alone at 50 mg/kg in mice with vincristine-resistantmurine leukemia P388/VCR cells; format: functional; summary of the method: as §1
Mus musculus [14] = test: Percent increase in mean life span in mice infected with leukemia P388/VCR, at 100 mg/Kg dose; format: functional
Summary of the method: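 CDF1 mice were implanted ip with 1 × 10^6 P388/VCR cells (line passaged in DBA/2 ascites). Agent at 100 mg/kg in Cremophor/ethanol/saline was given ip once daily on days 1–7 without vincristine. Survival was followed to 30 days. Result is the % increase in mean life span versus placebo.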

Mus musculus [15] = test: Percent tumor growth inhibition against human epidermoid carcinoma KB/8.5 implanted subcutaneously in mice at 100 mg/kg of compound along with 8 mg/kg (DOX ) was determined; format: functional; summary of the method: as §3

SMILES | logP ([1]; read-out: logP) | ILS at 12.5 mg/kg (Mus musculus [2]) | IC50 (S1B1-20) | ILS at 12.5 mg/kg (Mus musculus [3]) | CC50 [4] | ILS (Mus musculus [5]) | Relative tumor growth (Mus musculus [6]) | logP [1] | ILS at 25 mg/kg (Mus musculus [7]) | ILS at 25 mg/kg (Mus musculus [8]) | TGI (Mus musculus [9]) | ILS at 6.3 mg/kg (Mus musculus [10]) | ILS at 6.3 mg/kg (Mus musculus [11]) | ILS at 50 mg/kg (Mus musculus [12]) | ILS at 50 mg/kg (Mus musculus [13]) | ILS at 100 mg/kg (Mus musculus [14]) | TGI (Mus musculus [15])
COc1ccc2c(c1)CCN(CCCCCC(C#N)(Sc1ccc(C)cc1)c1ccc(OC)c(OC)c1)C2 (stereo not drawn) | 6.64 | 24% | 1.92 µM | 56% | 15.7 µM | 26% |  |  |  |  |  |  |  |  |  |  | 
COc1ccc(C(C#N)(CCCCCCN2CCc3cc(OC)c(OC)cc3C2)Sc2ccc(C)cc2)cc1OC (stereo not drawn) | 6.71 | 23% | 0.3 µM | 68% | 13.5 µM | 37% |  |  |  |  |  |  |  |  |  |  | 
COc1ccc(C(C#N)(CCCCCCCCCCCN2CCc3cc(OC)c(OC)cc3C2)Sc2ccc(C)cc2)cc1OC (stereo not drawn) |  |  | 1.74 µM |  | 10.8 µM | 24% | 39 | 9.35 | 42% | 14% | 61% |  |  |  |  |  | 
COc1ccc(C(C#N)(CCCCCCCCN2CCc3cc(OC)c(OC)cc3C2)Sc2ccc(C)cc2)cc1OC (stereo not drawn) | 7.76 |  | 0.36 µM |  | 11.6 µM | 24% |  |  |  |  |  | 34% | 8% |  |  |  | 
COc1ccc(C(C#N)(CCCN2CCc3cc(OC)c(OC)cc3C2)Sc2ccc(C)cc2)cc1OC (stereo not drawn) | 5.12 |  | 0.46 µM |  | 24 µM | 51% | 39 |  |  |  | 63% |  |  | 73% | 15% | -3% | 
COc1ccc(C(C#N)(CCCCCN2CCc3cc(OC)c(OC)cc3C2)Sc2ccc(C)cc2)cc1OC (stereo not drawn) | 6.18 | 33% | 0.37 µM | 83% | 13.6 µM | 37% | 69 |  |  |  | 59% |  |  |  |  | -4% | 
COC(=O)C(CCCN1CCc2cc(OC)c(OC)cc2C1)(Sc1ccc(C)cc1)c1ccc(OC)c(OC)c1 (stereo not drawn) | 5.54 |  | 1.47 µM |  | 32.8 µM | 13% |  |  |  |  |  |  |  | 25% | 11% |  | 
COc1cc2c(cc1OC)CN(CCCCCCC(Sc1ccccc1)c1ccccc1)CC2 (stereo not drawn) | 7.99 |  | 3.82 µM |  | 24.6 µM | 15% | 59 |  | 68% | 46% |  |  |  |  |  |  | 65%
